Measurements reported in ChEMBL document CHEMBL3046885, “Toxicity of (+)- and (-)-gossypol to the plant pathogen, Rhizoctonia solani” (2002).
Several values for one entry are separate records, joined by “and”; a condition that tells them apart may be missing. Identical values can stand only once.

Legend:
Rhizoctonia solani [1] = experiment: Antifungal activity against Rhizoctonia solani J-1 after 72 hr by turbimetric assay; type: functional; conditions: read-out: ED50 (the source's name)
Method in brief: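 Sieved macerated mycelium of strain J-1 was held 10 h in buffered defined medium (pH 6.3, 125 mM glucose), then mixed 1:1 with compound in medium/DMSO. Ten wells per concentration; DMSO control. Incubated at 26-28 °C in dark. OD750 was read from 72 h, every 12 h, until control OD reached 0.065-0.100. ED50 came from fractional effect versus concentration. Three plates per experiment, at least four experiments.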

Rhizoctonia solani [2] = experiment: Antifungal activity against Rhizoctonia solani J-1 after 4 to 5 days; type: functional
Method in brief: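 Mycelial suspension of strain J-1 (grown 3-4 days at 26-28 °C in potato dextrose broth with rifampicin, macerated in buffered defined medium, pH 6.3, 125 mM glucose). Mixed 1:1 with compound in medium/DMSO; 12 wells per concentration, DMSO controls. Incubated 48 h at 26-28 °C in dark, then plated on PDA and scored visually after 4-5 days. LD100 is the lowest concentration giving no growth. At least three assays.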

Compound | EC50 (Rhizoctonia solani [1]; Rhizoctonia solani, J-1, 72 h) [µM] | LD100 (Rhizoctonia solani [2]) [µM] | EC50 (Rhizoctonia solani [1])
COc1c(C)cc2c3c(c(O)c(O)c(C(C)C)c13)CO2 [DESOXHEMIGOSSYPOL-6-METHYL ETHER] | 2.52 | 40 | –
Cc1cc2c3c(c(O)c(O)c(C(C)C)c3c1)CO2 [DESOXYHEMIGOSSYPOL] | 3.52 | 41 | –
Cc1cc2c(C(C)C)c(O)c(O)c(C=O)c2c(O)c1-c1c(C)cc2c(C(C)C)c(O)c(O)c(C=O)c2c1O [GOSSYPOL] | 25.1 | >106 | 24.3 µM and 23.9 µM
COc1cc(O)c2c(C=O)c(O)c(O)c(C(C)C)c2c1 [HEMIGOSSYPOL-6-METHYL ETHER] | 13.1 | 55 | –
Cc1cc(O)c2c(C=O)c(O)c(O)c(C(C)C)c2c1 [HEMIGOSSYPOL] | 21.4 | 77 | –
CC1=Cc2cccc(C)c2C(=O)C1=O [O-HIBISCANONE] | 3.76 | 27 | –
